Measured values published in ChEMBL document CHEMBL1144689, “Antileukemic activity of genistein, a major isoflavone present in soy products” (J Nat Prod, 2008).
The source made the active and inactive calls. The rule behind the calls is not given here.

Tests used:
L1210 [1] = experiment: Growth inhibition of mouse L1210 cells at 10 uM after 24 hrs; format: functional; settings: L1210, 24 h, read-out: GI
Method in brief: (§1)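 For L1210 (RPMI-1640, 5% heat-inactivated FCS, 6 µM 2-mercaptoethanol), log-phase cultures at 2 × 10^4 cells/mL were given 1–20 µM for 12, 24 or 48 h. Coulter particle counter counts were expressed as % growth inhibition versus untreated control. IG50 was taken at 24 h. Triplicate, three repeats, mean ± SEM.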

L1210 [2] = experiment: Antileukemic activity against mouse L1210 cells at 5 uM after 12 hrs by clonogenic assay; format: functional
Method in brief: (§2)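 Murine L1210 cells cultured in RPMI-1640 with 5% heat-inactivated FCS and 6 µM 2-mercaptoethanol. Log-phase cells at 2 × 10^4 cells/mL exposed to 1–20 µM for 12, 24 or 48 h, then drug removed by centrifugation. 100 cells plated in 0.45% soft agar with 10% serum. Colonies >50 cells counted at day 7. Result as % relative to untreated control. Triplicate, three repeats, mean ± SEM.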

[3] = Elimination half life in human plasma; format: ADME, organism-based
L1210 [4] = experiment: Antileukemic activity against mouse L1210 cells at 2 uM after 48 hrs by clonogenic assay; format: functional; method in brief: as §2
L1210 [5] = experiment: Antileukemic activity against mouse L1210 cells at 5 uM after 24 hrs by clonogenic assay; format: functional; method in brief: as §2
L1210 [6] = experiment: Growth inhibition of mouse L1210 cells at 2 uM after 48 hrs; format: functional; settings: L1210, 48 h, read-out: GI; method in brief: as §1
[7] = Half life in CD2F1 mouse; format: ADME, organism-based; settings: in vivo
L1210 [8] = experiment: Growth inhibition of mouse L1210 cells at 1 uM after 24 hrs; format: functional; settings: L1210, 24 h, read-out: GI; method in brief: as §1
MOLT-3 [9] = experiment: Growth inhibition of human MOLT3 cells after 48 hrs; format: functional
Method in brief: (§3)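 Human leukemic cells (RPMI-1640, 10% heat-inactivated FBS), log phase, seeded at 2 × 10^4 cells/mL. Exposed to 1, 2, 5, 10 or 20 µM (DMSO stock). Cell number counted with a Coulter particle counter at 48 h. Growth inhibition as % of untreated control. IG50 is the concentration giving 50% inhibition. Triplicate, three repeats, mean ± SEM.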

Mus musculus = organism: Mus musculus; experiment: Toxicity in mouse L1210 cells transplanted CD2F1 mouse assessed as increase in survival time at 0.5% treated with diet for 10 days; format: organism-based; settings: in vivo, po, 240 h
Method in brief: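 Male CD2F1 mice, 24–28 g, n = 11 per group, on a 2016 diet with or without 0.5% supplement, adapted over 10 days. Then injected i.v. with 10^4 L1210 cells (0.1 mL), passaged weekly i.p. as ascites. Diet continued. Survival checked 2–3 times daily and increase in life span calculated. Toxicity assessed by body weight loss.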

L1210 [10] = experiment: Growth inhibition of mouse L1210 cells at 5 uM after 24 hrs; format: functional; settings: L1210, 24 h, read-out: GI; method in brief: as §1
HL-60 [11] = experiment: Antileukemic activity against human HL60 cells at >2 uM after 24 hrs by clonogenic assay; format: functional
Method in brief: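 Log-phase cells at 2 × 10^4 cells/mL in RPMI-1640 with 10% heat-inactivated FBS, 37 °C, 5% CO2. Drug (DMSO stock) at 1, 2, 5, 10 or 20 µM for 24 h, removed by centrifugation. 100 cells plated in 0.45% soft agar with 20% serum. Colonies >50 cells counted after 15 days. Loss of clonogenicity as % of untreated control. Triplicate, three repeats, mean ± SEM.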

L1210 [12] = experiment: Antileukemic activity against mouse L1210 cells at 5 uM after 48 hrs by clonogenic assay; format: functional; method in brief: as §2
L1210 [13] = experiment: Growth inhibition of mouse L1210 cells at 2 uM after 12 hrs; format: functional; settings: L1210, 12 h, read-out: GI; method in brief: as §1
Plasma = experiment: Drug concentration in human plasma; format: ADME, cell-free; settings: read-out: Drug uptake
L1210 [14] = experiment: Antileukemic activity against mouse L1210 cells at 2 uM after 24 hrs by clonogenic assay; format: functional; method in brief: as §2
L1210 [15] = experiment: Antileukemic activity against mouse L1210 cells at 2 uM after 12 hrs by clonogenic assay; format: functional; method in brief: as §2
HL-60 [16] = experiment: Growth inhibition of human HL60 cells at 5 uM after 48 hrs; format: functional; settings: HL-60, 48 h, read-out: GI; method in brief: as §3
L1210 [17] = experiment: Antileukemic activity against mouse L1210 cells at 1 uM after 48 hrs by clonogenic assay; format: functional; method in brief: as §2
L1210 [18] = experiment: Growth inhibition of mouse L1210 cells at 10 uM after 48 hrs; format: functional; settings: L1210, 48 h, read-out: GI; method in brief: as §1
L1210 [19] = experiment: Growth inhibition of mouse L1210 cells at 20 uM after 12 hrs; format: functional; settings: L1210, 12 h, read-out: GI; method in brief: as §1
L1210 [20] = experiment: Growth inhibition of mouse L1210 cells after 24 hrs; format: functional; method in brief: as §1
Raji [21] = experiment: Growth inhibition of human Raji cells at 5 uM after 48 hrs; format: functional; settings: read-out: GI; method in brief: as §3
Raji [22] = experiment: Antileukemic activity against human Raji cells after 24 hrs by clonogenic assay; format: functional; settings: read-out: LC50 (the source's name)
Method in brief: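 Log-phase cells seeded at 2 × 10^4 cells/mL in RPMI-1640 with 10% heat-inactivated FBS at 37 °C, 5% CO2, then exposed 24 h to 1–20 µM (DMSO stock). Drug washed out by centrifugation. 100 cells plated in 0.45% soft agar with 20% serum for 15 days, and colonies (>50 cells) counted. Loss of clonogenicity is relative to untreated control. Triplicates, repeated three times, mean ± SEM. LC50 read from the dose curve.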

L1210 [23] = experiment: Induction of p15CDKN2B re-expression in mouse L1210 cells at 1 to 20 uM after 24 hrs by RT-PCR; format: functional, cell-based
Method in brief: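 Murine L1210 cells exposed to 1–20 µM for 24 h. RNA analysed by RT-PCR for p15CDKN2B, with 18S rRNA as reference. Cycle number set within the exponential phase. Products run on 2% agarose and stained with ethidium bromide. Repeated twice.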

MOLT-3 [24] = experiment: Growth inhibition of human MOLT3 cells at 2 uM after 48 hrs; format: functional; settings: MOLT-3, 48 h, read-out: GI; method in brief: as §3

With `O=c1c(-c2ccc(O)cc2)coc2cc(O)cc(O)c12` [GENISTEIN] the inhibition of growth at 10 µM (L1210 [1]) was 42.8%, the Activity (L1210 [2]) was 44% and the half-life [3] was 15 h. For the same compound, the Activity (L1210 [4]) was 8.9%, the Activity (L1210 [5]) was 16% and the inhibition of growth at 2 µM (L1210 [6]) was 21.9%. For the same compound, the half-life [7] was < 0.25 h, the inhibition of growth at 1 µM (L1210 [8]) was 4.1% and the IG50 (MOLT-3 [9]) was 12.7 µM. The Survival (Mus musculus) was 187 h, the inhibition of growth at 5 µM (L1210 [10]) was 28.5% and the Activity (HL-60 [11]) was >10%. For the same compound, the Activity (L1210 [12]) was 32.9%, the inhibition of growth at 2 µM (L1210 [13]) was 6.2% and the concentration (Plasma) was 4 µM. The Activity (L1210 [14]) was 13%, the Activity (L1210 [15]) was 14% and the inhibition of growth at 5 µM (HL-60 [16]) was > 10%. It also gave an Activity (L1210 [17]) of 11.9%, an inhibition of growth at 10 µM (L1210 [18]) of 79.2% and an inhibition of growth at 20 µM (L1210 [19]) of 54.2%. For the same compound, the IG50 (L1210 [20]) was 18.5 µM, the inhibition of growth at 5 µM (Raji [21]) was > 10% and the CC50 (Raji [22]) was 13.7 µM. For the same compound, the Activity (L1210 [23]) was “Active” and the inhibition of growth at 2 µM (MOLT-3 [24]) was > 10%.
